Source: PubChem
Most compounds without a hit are left out; they make up all but 0.99% or so of the library.
RBBP9 inhibitor – human RBBP9 inhibitors, primary screen, biochemical, fluorescence polarization, FP-Rh probe, HTS; Serine hydrolase RBBP9 (Homo sapiens), O75884; recombinant RBBP9; 220,000 tested, 0.2% active; inhibition, % at 7.94 µM;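 active = inhibition above the campaign mean of all tested compounds plus 3 SD, cut at about 14% in these data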;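 also: plate controls were DMSO wells with RBBP9 for no effect and wells lacking RBBP9 protein for full effect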
Target sequence (O75884 whole entry, looked up): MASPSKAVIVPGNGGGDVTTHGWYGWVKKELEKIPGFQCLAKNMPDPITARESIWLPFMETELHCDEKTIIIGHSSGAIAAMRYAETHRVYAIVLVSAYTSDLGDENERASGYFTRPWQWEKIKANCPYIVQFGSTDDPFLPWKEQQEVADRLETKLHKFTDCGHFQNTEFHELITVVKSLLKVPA
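System: RBBP9 protein | Quantity: 2.5 µM RBBP9 dispensing solution, before mixing | Reagent: FP-Rh probe, 375 nM dispensing solution | Timing: Enzyme-compound preincubation 30 min, then probe labeling 45 min, 25 °C | Measured by: Fluorescence polarization | Read-out: % inhibition | Replication: One well per compound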
LYPLA1 counter – LYPLA1 inhibitors, primary screen, counter-screen for PME1 inhibitor project, biochemical, fluorescence polarization, FP-Rh probe ABPP | recombinant LYPLA1 | 320,000 tested, 0.16% active | AID 2174, 2009 | inhibition, % at 5.9 µM;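 active = inhibition above the mean of all tested compounds plus 3 SD, set per campaign, cut at about 14% in these data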;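 also: inhibitors block serine hydrolase probe labeling of LYPLA1 so polarization falls; 0% = enzyme with DMSO and 100% = wells lacking LYPLA1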
PME-1 primary – PME-1 inhibitors via competitive probe labeling, primary screen, biochemical, fluorescence polarization, FP-Rh probe, HTS; Protein phosphatase methylesterase 1 (Homo sapiens), Q9Y570; recombinant PME-1; inhibition, % at 5.9 µM; 320,000 tested, 0.53% active; AID 2130, 2009;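 active = inhibition above the campaign mean of all compounds plus 3 SD, cut at about 26% in these data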;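 also: competitive labeling of PME-1 active site by serine hydrolase directed probe; 0% = PME-1 with DMSO and 100% = wells lacking PME-1 enzyme; inhibitors block probe labeling so polarization falls and inhibition rises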
Fam108B inh – mouse Fam108B serine hydrolase inhibitors, primary screen, counter-screen for RBBP9 inhibitor project, biochemical, fluorescence polarization; recombinant Fam108B, FP-Rh probe fluorescence polarization; inhibition, % at 9.51 µM; 300,000 tested, 0.33% active;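 active = inhibition above the screen mean inhibition plus 3 SD, computed separately per campaign, cut at about 18% in these data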;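 also: inhibitors lower polarization as less probe binds the enzyme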
LYPLA2 inh – LYPLA2 inhibitors, primary screen, counter-screen for PME1 inhibitor project, biochemical, fluorescence polarization, FP-Rh probe ABPP; Acyl-protein thioesterase 2 (Homo sapiens), O95372; recombinant LYPLA2; inhibition, % at 5.9 µM; 320,000 tested, 0.38% active;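 active = inhibition above the screen-wide mean plus 3 SD, limit set per campaign, cut at about 26% in these data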;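 also: 0% = LYPLA2 with DMSO and 100% = wells lacking LYPLA2 enzyme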
Target sequence (O95372 whole entry, looked up): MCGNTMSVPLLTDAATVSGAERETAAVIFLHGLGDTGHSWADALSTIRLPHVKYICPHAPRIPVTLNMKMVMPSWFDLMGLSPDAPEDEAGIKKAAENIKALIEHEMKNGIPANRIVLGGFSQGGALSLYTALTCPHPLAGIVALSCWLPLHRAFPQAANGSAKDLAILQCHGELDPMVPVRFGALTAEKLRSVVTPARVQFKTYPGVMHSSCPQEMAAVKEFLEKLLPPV
LYPLA1 confirm – LYPLA1 inhibitors, retest, confirmation, counter-screen for PME1 inhibitor project, biochemical, fluorescence polarization, FP-Rh probe ABPP. shares compounds with LYPLA1 counter. 480 tested, 69% active. recombinant LYPLA1. inhibition, % at 5.9 µM;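 active = mean inhibition across replicates above the hit cutoff set in the primary screen, cut at about 15% in these data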;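 also: loss of FP-Rh probe labeling of LYPLA1 seen as lower polarization; 0% = LYPLA1 with DMSO and 100% = wells lacking LYPLA1 enzyme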
* marks the source's active call; other numbers are inactive results; / = no result given.

SMILES	RBBP9 inhibitor	LYPLA1 counter	PME-1 primary	Fam108B inh	LYPLA2 inh	LYPLA1 confirm
CCOC(=O)c1c(C)[nH]c(C(=O)OCC(=O)Nc2sc(C(=O)N(C)C)c(C)c2C(=O)OCC)c1C	/	47*	5	-1	6	74*
O=[N+]([O-])c1cccc(OCCCN2CCC(Cc3ccccc3)CC2)c1	/	16*	3	0	32*	20*
Cc1c(NS(=O)(=O)c2ccc(NC(=O)CCC(=O)O)cc2)c(=O)n(-c2ccccc2)n1C	/	11	-6	-1	9	/
C=CCSc1nc(N)c(C#N)c(-c2ccccc2)c1C#N	-9	14*	-7	1	8	12
OCCN(CCO)c1ccc(C(c2ccccc2Cl)c2ccc(N(CCO)CCO)cc2Cl)c(Cl)c1	4	15*	15	14	14	17*
CC(NC(=O)CN1C(=O)NC2(CCc3ccccc32)C1=O)c1ccc2c(c1)OCCO2 (stereo not drawn)	/	1	1	/	3	/
O=C(O)c1ccc(COCC(F)(F)C(F)F)o1	1	-2	5	0	-6	/
CCOc1ccc(N2C(=O)CC(NCC#N)C2=O)cc1 (stereo not drawn)	/	-1	3	3	0	/
CC1Cc2cc(S(=O)(=O)N3CCC(C(=O)N(C)Cc4ccco4)CC3)ccc2N1C(=O)C1CCC1 (stereo not drawn)	/	19*	3	4	11	29*
Cc1[nH]n(-c2ccccc2)c(=O)c1C(=O)c1ccc([N+](=O)[O-])cc1	-1	-1	-2	-3	-3	/
Cc1ccc(C2(COC(=O)C(C)C)CO2)c(OC(=O)C(C)C)c1 (stereo not drawn)	/	29*	0	1	4	1
COc1ccc(CNC(=O)Cn2ccc3cc(S(=O)(=O)N4CCCC4)ccc32)cc1OC	/	24*	8	3	13	3
COc1cccc(CNC(=O)C2CCCN(c3cnccn3)C2)c1 (stereo not drawn)	/	-3	-5	0	-5	/
Cc1ccccc1SCCNC(=O)c1ccccc1Br	-5	-3	8	0	0	/
CC1CCc2c(sc(NC(=O)CN3CCN(C(=O)c4ccco4)CC3)c2C#N)C1 (stereo not drawn)	-3	42*	0	-3	25	42*
Cc1cc2oc(=O)cc(CN3CCN(C/C=C/c4ccccc4)CC3)c2cc1O	-5	20*	6	0	17	18*
CC1CCN(CC(=O)Nc2sc3c(c2C#N)CCC3)CC1	1	-2	-6	1	2	/
COCCn1c(=NC(=O)c2ccc(S(=O)(=O)N3CCOCC3)cc2)sc2cc(S(N)(=O)=O)ccc21	/	17*	12	-4	15	27*
CCOC(=O)c1ccc(Oc2c(C)oc3c(CN4CCN(C)CC4)c(O)ccc3c2=O)cc1	-2	17*	-10	0	13	17*
NC(=O)C1=C[C@H](c2ccc(C(F)(F)F)cc2)C[C@H](OCc2ccc(CO)cc2)O1	-4	30*	14	3	13	34*
Cc1cc(C(F)(F)F)nc(SCc2ccc(C(=O)O)o2)n1	-9	-4	-7	-5	-8	/
O=C(Nc1ccc(Nc2ccncc2)cc1)c1ccc([N+](=O)[O-])cc1	-3	2	4	3	7	/
O=C(c1ccc(-c2ccccc2)c(F)c1)C1CCCN(C(=O)c2cncs2)C1 (stereo not drawn)	-4	32*	7	3	22	52*
COc1ccc(N2CCN(C(=O)CCNC(=O)c3ccc(C(C)(C)C)cc3)CC2)cc1	-2	-3	0	-2	6	/
CCC(=O)N1CCCC(C(=O)c2ccc(-c3ccccc3)cc2)C1 (stereo not drawn)	/	0	-5	4	4	/
SMILES	RBBP9 inhibitor	LYPLA1 counter	PME-1 primary	Fam108B inh	LYPLA2 inh	LYPLA1 confirm
O=C(O)CN1CCN(Cc2ccccc2)C1=O	-3	0	2	0	2	/
CC(=O)Nc1nc(NC(=O)/C=C/c2ccccc2)n(-c2ccccc2)n1	-5	-2	1	0	1	/
CC1=C(C(=O)Nc2cccc(C(=O)NC3CCCC(C)C3C)c2)SCCO1 (stereo not drawn)	/	-2	-3	6	-2	/
COc1cc(/C=C/c2nc3ccc([N+](=O)[O-])cc3s2)ccc1OCC(=O)O	-10	7	2	-3	4	/
Cc1ccc(NC(=O)CC(=O)Nc2ccc(C)c(C)c2)cc1C	/	-8	-11	-9	-10	/
O=c1[nH]c(O)c(/C=C2\C=Nc3ccc(Br)cc32)[nH]1	/	36*	17	2	8	40*
CC(=O)c1sc(NC(=O)C2CCN(C(=O)c3ccc(F)cc3)CC2)nc1-c1ccccc1	/	20*	12	0	20	29*
COC(=O)CCCC(=O)N1CCCC(C(=O)c2ccc(-c3ccccc3)cc2)C1 (stereo not drawn)	/	21*	-3	7	3	29*
COCC(C)NC(=O)Cc1ccc(F)cc1 (stereo not drawn)	-9	2	4	1	4	/
COC(=O)c1cccc(NC(=O)c2ccc3c(c2)C(=O)N(Cc2cccnc2)C3=O)c1	/	20*	7	1	8	19*
CCOc1ccc2noc3c2c1C(=O)c1ccccc1-3	14	20*	17	14	24	12
O=C1c2ccccc2-c2onc3c(Oc4ccccc4)cc(O)c1c23	-1	/	/	/	/	/
O=C(CCc1ccc(Oc2cc([N+](=O)[O-])cc([N+](=O)[O-])c2)cc1)NC1CCCC1	-11	4	26	5	5	/
CN(C)c1ccc(S(=O)(=O)NCC(=O)NCc2ccccc2)cc1[N+](=O)[O-]	/	1	5	4	12	/
CCOC(=O)c1sc2nc(C)cc(C)c2c1N	-7	3	-4	-3	-3	/
COC(=O)C1(CC2CC(c3cccc(Br)c3)=NO2)CCN(C(=O)OC(C)(C)C)CC1 (stereo not drawn)	/	24*	-4	1	5	31*
O=C(C[n+]1ccccc1)N/N=C/c1cccs1	-4	2	-2	-2	-3	/
O=P1(Nn2cnnc2)C=C(c2ccccc2)OC(c2ccccc2)=C1	-4	17*	-1	4	18	0
Cc1ccc(N(CC(=O)Nc2ccc(C)cn2)S(=O)(=O)c2c(C)nn(C)c2C)cc1	-2	16*	6	16	16	2
CN1CC2([N+](=O)[O-])CC=C(OCCO)C([N+](=O)[O-])(C1)C2 (stereo not drawn)	1	-1	0	1	6	/
